Assay results from ChEMBL document CHEMBL2321834 (J Med Chem, 2013).
Calls of active or inactive are those of the source. No cut-off for these calls is given here.

Legend:
Callithrix jacchus = species: Callithrix jacchus; assay: Inhibition of 17beta-HSD2 in common marmoset placental microsomal fraction assessed as inhibition of [3H]E2 conversion to E1 at 1 uM by scintillation counting analysis; type: microsomes; conditions: Placenta
In short: (§1)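 Cell-free assay measuring percent inhibition of the E2-to-E1 transformation. Enzyme source was the microsomal fraction of rat or mouse liver, or of Callithrix jacchus placenta for the marmoset.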

[1] = target: T1, Estradiol 17-beta-dehydrogenase 2 (Mus musculus) (UniProt P51658); assay: Inhibition of 17beta-HSD2 in mouse liver microsomal fraction assessed as inhibition of [3H]E2 conversion to E1 at 1 uM by scintillation counting analysis; type: microsomes; in short: as §1
T1 sequence (whole entry): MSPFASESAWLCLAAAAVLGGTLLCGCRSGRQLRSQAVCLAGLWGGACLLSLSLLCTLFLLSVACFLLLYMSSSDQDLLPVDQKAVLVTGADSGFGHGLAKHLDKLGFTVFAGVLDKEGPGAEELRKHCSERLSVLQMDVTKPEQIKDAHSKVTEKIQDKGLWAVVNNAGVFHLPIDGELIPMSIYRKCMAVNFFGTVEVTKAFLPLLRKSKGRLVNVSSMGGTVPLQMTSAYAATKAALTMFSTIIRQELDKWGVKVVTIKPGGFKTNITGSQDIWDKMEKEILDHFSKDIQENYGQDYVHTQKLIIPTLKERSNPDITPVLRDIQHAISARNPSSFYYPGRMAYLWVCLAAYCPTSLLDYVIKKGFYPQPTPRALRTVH

[2] = target: T2, Estradiol 17-beta-dehydrogenase 2 (Rattus norvegicus) (UniProt Q62730); assay: Inhibition of 17beta-HSD2 in rat liver microsomal fraction assessed as inhibition of [3H]E2 conversion to E1 at 1 uM by scintillation counting analysis; type: microsomes; in short: as §1
T2 sequence (whole entry): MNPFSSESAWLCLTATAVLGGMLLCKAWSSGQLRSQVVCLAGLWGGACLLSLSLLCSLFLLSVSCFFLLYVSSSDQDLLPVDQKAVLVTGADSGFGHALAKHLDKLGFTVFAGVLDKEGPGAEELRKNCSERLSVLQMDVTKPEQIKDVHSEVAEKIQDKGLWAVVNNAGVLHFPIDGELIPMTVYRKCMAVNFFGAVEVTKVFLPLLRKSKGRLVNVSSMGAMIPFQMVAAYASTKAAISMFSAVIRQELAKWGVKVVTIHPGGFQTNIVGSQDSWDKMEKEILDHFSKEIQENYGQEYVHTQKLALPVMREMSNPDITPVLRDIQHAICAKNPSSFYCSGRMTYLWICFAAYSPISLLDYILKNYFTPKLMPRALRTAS

[3] = target: T3, 11-beta-hydroxysteroid dehydrogenase type 2 (Homo sapiens) (UniProt P80365); assay: Inhibition of human recombinant 11beta-HSD2 expressed in HEK293 cell using [1,2,6,7-3H]cortisol as substrate at 2 uM after 10 mins by scintillation counting analysis; type: cell-based
T3 sequence (whole entry): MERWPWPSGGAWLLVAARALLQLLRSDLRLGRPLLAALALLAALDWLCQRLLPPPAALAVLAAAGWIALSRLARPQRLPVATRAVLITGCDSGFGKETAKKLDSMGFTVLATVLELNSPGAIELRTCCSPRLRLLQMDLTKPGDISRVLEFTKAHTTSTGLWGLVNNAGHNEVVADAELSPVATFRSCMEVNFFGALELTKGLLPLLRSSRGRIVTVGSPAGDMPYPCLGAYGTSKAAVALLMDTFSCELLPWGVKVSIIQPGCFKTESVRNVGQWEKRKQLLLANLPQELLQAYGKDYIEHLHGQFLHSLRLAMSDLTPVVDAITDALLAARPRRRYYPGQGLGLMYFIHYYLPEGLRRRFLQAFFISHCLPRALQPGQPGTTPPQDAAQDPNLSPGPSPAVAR
In short: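 Recombinant human 11β-HSD1 or 11β-HSD2 stably transfected in HEK-293 cells, following a previously described procedure.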

[4] = target: T4, Aldo-keto reductase family 1 member C3 (Homo sapiens) (UniProt P42330); assay: Inhibition of human recombinant 17beta-HSD5 expressed in Escherichia coli using [1,2,6,7-3H]A-dione as substrate at 1 uM by scintillation counting analysis
T4 sequence (whole entry): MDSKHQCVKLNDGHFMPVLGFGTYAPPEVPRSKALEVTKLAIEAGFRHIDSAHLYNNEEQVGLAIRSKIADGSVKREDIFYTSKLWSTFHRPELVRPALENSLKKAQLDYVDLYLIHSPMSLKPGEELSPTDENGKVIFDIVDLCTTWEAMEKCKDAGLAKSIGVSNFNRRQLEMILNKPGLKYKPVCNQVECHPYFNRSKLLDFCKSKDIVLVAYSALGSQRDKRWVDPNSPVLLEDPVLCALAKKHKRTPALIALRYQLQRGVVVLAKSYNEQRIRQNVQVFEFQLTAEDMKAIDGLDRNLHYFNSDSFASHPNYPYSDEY

[5] = target: T5, 17-beta-hydroxysteroid dehydrogenase type 2 (Homo sapiens) (UniProt P37059); conditions: Placenta, Microsomal, at 1 µM;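 note: [3H]estradiol served as substrate, with HPLC analysis after 20 min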
T5 sequence (whole entry): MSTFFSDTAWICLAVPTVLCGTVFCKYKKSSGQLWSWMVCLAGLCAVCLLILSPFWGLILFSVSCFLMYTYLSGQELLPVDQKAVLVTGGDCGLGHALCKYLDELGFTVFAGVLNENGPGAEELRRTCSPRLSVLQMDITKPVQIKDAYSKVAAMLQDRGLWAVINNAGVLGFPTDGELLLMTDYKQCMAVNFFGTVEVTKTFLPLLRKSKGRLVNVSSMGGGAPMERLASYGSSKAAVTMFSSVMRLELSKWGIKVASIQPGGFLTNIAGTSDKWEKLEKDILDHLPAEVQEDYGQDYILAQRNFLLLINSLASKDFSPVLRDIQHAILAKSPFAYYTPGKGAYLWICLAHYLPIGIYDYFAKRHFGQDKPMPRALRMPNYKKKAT

Row | SMILES | inhibition (Callithrix jacchus) [%] | inhibition [1] [%] | inhibition [2] | inhibition [3] [%] | inhibition [4] [%] | inhibition [5] [%]
1 | COc1cccc(N(C)C(=O)c2ccc(-c3cccc(OC)c3F)s2)c1 | 45 | 26 | inactive | 8 | 26 | 93
2 | COc1cccc(-c2ccc(C(=O)N(C)Cc3cccc(O)c3)s2)c1F | 47 | 65 | 25% | 10 | 33 | 89
